Results taken from ChEMBL document CHEMBL2412970, “Synthesis and anticancer activity of 2,4-disubstituted furo[3,2-b]indole derivatives” (Eur J Med Chem, 2013).
Calls of active or inactive are those of the source. No cut-off for these calls is given here.

Key:
[1] = system: A498; assay: Induction of apoptosis in human A498 cells assessed as late apoptotic cells at 0.5 uM after 36 hrs by AnnexinV/FITC-propidium iodide staining-based flow cytometry (reference value: 9.6%); type: functional
In short: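 Flow cytometry with annexin V-FITC/PI double labeling of A498 cells treated for 12, 24, 36 or 48 h; untreated cells served as the 0 h control. Stained in binding buffer for 15 min at room temperature in the dark, with more binding buffer added just before analysis. Annexin V+/PI− (Q4) counted as early apoptotic and annexin V+/PI+ (Q2) as late apoptotic.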

[2] = system: MCF7; assay: Cytotoxicity against human MCF7 cells after 48 hrs by sulforhodamine B assay; type: functional; details: MCF7, 48 h
[3] = system: A498; assay: Cell cycle arrest in human A498 cells assessed as accumulation at sub-G1 phase at 0.5 uM after 36 hrs by propidium iodide staining-based flow cytometry (reference value: 0.10 +/- 0.07%); type: functional
[4] = system: UO-31; assay: Cytotoxicity against human UO31 cells after 48 hrs by sulforhodamine B assay; type: functional; details: UO-31, 48 h
[5] = system: A498; assay: Induction of apoptosis in human A498 cells assessed as early apoptotic cells at 0.5 uM after 24 hrs by AnnexinV/FITC-propidium iodide staining-based flow cytometry (reference value: 3.9%); type: functional
[6] = system: A498; assay: Induction of cell cycle arrest at G2/M phase in human A498 cells assessed as increase in cyclin B1 expression at 0.5 uM after 6 hrs by Western blotting analysis; type: functional, cell-based
In short: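 A498 cells exposed to 0.5 µM for 6, 12, 24, 36 or 48 h, then lysed on ice 30 min and spun 12 000g 20 min. Protein measured by Bradford; 20 µg per lane run on 10% SDS-PAGE, transferred to nitrocellulose, probed for cyclin B1 and CDK1, β-actin as loading control; n = 3 independent experiments.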

[7] = system: A498; assay: Cell cycle arrest in human A498 cells assessed as accumulation at G2/M phase at 0.5 uM after 48 hrs by propidium iodide staining-based flow cytometry (reference value: 5.39 +/- 0.01%); type: functional
[8] = system: SK-OV-3; assay: Cytotoxicity against human SKOV3 cells after 48 hrs by sulforhodamine B assay; type: functional; details: SK-OV-3, 48 h
[9] = system: T47D; assay: Cytotoxicity against human T47D cells after 48 hrs by sulforhodamine B assay; type: functional
[10] = system: NCI-H522; assay: Cytotoxicity against human NCI-H522 cells after 48 hrs by sulforhodamine B assay; type: functional; details: NCI-H522, 48 h
[11] = system: A498; assay: Cell cycle arrest in human A498 cells assessed as accumulation at G0/G1 phase at 0.5 uM after 36 hrs by propidium iodide staining-based flow cytometry (reference value: 78.70 +/- 0.02%); type: functional
[12] = Cytotoxicity against human H460 cells after 48 hrs by MTT assay; type: functional, cell-based; details: NCI-H460, 48 h
In short: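 Cells were treated with a range of concentrations for 48 h. Viability was read by MTT: formazan was dissolved in DMSO and absorbance read at 570 nm. Untreated or 0.1% DMSO cells served as control. Data are mean from three independent experiments. HL-60, H460 and COLO 205 were kept in RPMI-1640 with 10% FBS and penicillin/streptomycin.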

[13] = system: SNB-19; assay: Cytotoxicity against human SNB19 cells after 48 hrs by sulforhodamine B assay; type: functional; details: SNB-19, 48 h
[14] = system: HOP-62; assay: Cytotoxicity against human HOP62 cells after 48 hrs by sulforhodamine B assay; type: functional; details: HOP-62, 48 h
[15] = system: Malme-3M; assay: Cytotoxicity against human MALME-3M cells after 48 hrs by sulforhodamine B assay; type: functional
[16] = system: A498; assay: Cell cycle arrest in human A498 cells assessed as accumulation at sub-G1 phase at 0.5 uM after 48 hrs by propidium iodide staining-based flow cytometry (reference value: 0.10 +/- 0.07%); type: functional
[17] = system: UACC-62; assay: Cytotoxicity against human UACC62 cells after 48 hrs by sulforhodamine B assay; type: functional; details: UACC-62, 48 h
[18] = system: 786-0; assay: Cytotoxicity against human 786-0 cells after 48 hrs by sulforhodamine B assay; type: functional; details: 786-0, 48 h
[19] = system: A498; assay: Induction of apoptosis in human A498 cells assessed as increase in AIF level at 0.5 uM after 6 to 48 hrs by Western blotting analysis; type: functional, cell-based
In short: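 A498 cells exposed for 6, 12, 24, 36 or 48 h, then washed in PBS and lysed. Lysates were held on ice for 30 min and spun at 12 000g for 20 min. Supernatant protein was measured by Bradford assay, run on 10% SDS-PAGE and transferred to nitrocellulose. Blots were probed for AIF, Endo G, Apaf-1, cytochrome c, caspase 9 and caspase 3, with β-actin as loading control; n = 3 independent experiments.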

[20] = system: KM12; assay: Cytotoxicity against human KM12 cells after 48 hrs by sulforhodamine B assay; type: functional; details: KM12, 48 h
[21] = system: A498; assay: Cytotoxicity against human A498 cells assessed as reduction in cell viability at 1 uM after 48 hrs by MTT assay relative to control; type: functional
[22] = system: SK-MEL-2; assay: Cytotoxicity against human SK-MEL-2 cells after 48 hrs by sulforhodamine B assay; type: functional; details: SK-MEL-2, 48 h
[23] = system: OVCAR-5; assay: Cytotoxicity against human OVCAR5 cells after 48 hrs by sulforhodamine B assay; type: functional; details: OVCAR-5, 48 h
[24] = system: UACC-257; assay: Cytotoxicity against human UACC257 cells after 48 hrs by sulforhodamine B assay; type: functional; details: UACC-257, 48 h
[25] = system: OVCAR-3; assay: Cytotoxicity against human OVCAR3 cells after 48 hrs by sulforhodamine B assay; type: functional; details: OVCAR-3, 48 h
[26] = system: A498; assay: Cell cycle arrest in human A498 cells assessed as accumulation at S phase at 0.5 uM after 24 hrs by propidium iodide staining-based flow cytometry (reference value: 15.92 +/- 0.03%); type: functional
[27] = system: HT-29; assay: Cytotoxicity against human HT-29 cells after 48 hrs by sulforhodamine B assay; type: functional; details: HT-29, 48 h
[28] = system: A498; assay: Cell cycle arrest in human A498 cells assessed as accumulation at G2/M phase at 0.5 uM by propidium iodide staining-based flow cytometry; type: functional; details: TDE = time-dependent effect
[29] = read-out: pLC50 (the source's name) (converted)

Structure (SMILES): OCc1ccc(Cn2c3ccccc3c3oc(CO)cc32)o1
- Activity [1]: 20.3%
- GI50 [2]: 9.33 µM
- CC50 [2, 29]: > 100 µM
- TGI ([2]; read-out: pTGI): > 100 µM
- Activity [3]: 3.16%
- GI50 [4]: 50.1 µM
- CC50 [4, 29]: > 100 µM
- TGI ([4]; read-out: pTGI): > 100 µM
- Activity [5]: 12.7%
- Activity [6]: Active
- Activity [7]: 18.09%
- GI50 [8]: > 100 µM
- CC50 [8, 29]: > 100 µM
- TGI ([8]; read-out: pTGI): > 100 µM
- GI50 [9]: 1.62 µM
- CC50 [9, 29]: > 100 µM
- TGI ([9]; read-out: pTGI): > 100 µM
- GI50 [10]: 39.8 µM
- CC50 [10, 29]: > 100 µM
- TGI ([10]; read-out: pTGI): > 100 µM
- Activity [11]: 69.69%
- IC50 [12]: 74.1 µM
- GI50 [13]: > 100 µM
- CC50 [13, 29]: > 100 µM
- TGI ([13]; read-out: pTGI): > 100 µM
- GI50 [14]: > 100 µM
- CC50 [14, 29]: > 100 µM
- TGI ([14]; read-out: pTGI): > 100 µM
- GI50 [15]: > 100 µM
- CC50 [15, 29]: > 100 µM
- TGI ([15]; read-out: pTGI): > 100 µM
- Activity [16]: 12.76%
- GI50 [17]: 3.24 µM
- CC50 [17, 29]: > 100 µM
- TGI ([17]; read-out: pTGI): > 100 µM
- GI50 [18]: 50.1 µM
- CC50 [18, 29]: > 100 µM
- TGI ([18]; read-out: pTGI): > 100 µM
- Activity [19]: Active
- GI50 [20]: > 100 µM
- CC50 [20, 29]: > 100 µM
- TGI ([20]; read-out: pTGI): > 100 µM
- Activity [21]: 19.4%
- GI50 [22]: > 100 µM
- CC50 [22, 29]: > 100 µM
- TGI ([22]; read-out: pTGI): > 100 µM
- GI50 [23]: 0.331 µM
- TGI ([23]; read-out: pTGI (converted)): 1.2 µM
- GI50 [24]: 1.45 µM
- CC50 [24, 29]: > 100 µM
- TGI ([24]; read-out: pTGI (converted)): 4.37 µM
- GI50 [25]: 8.91 µM
- CC50 [25, 29]: > 100 µM
- TGI ([25]; read-out: pTGI): > 100 µM
- Activity [26]: 15.98%
- GI50 [27]: 41.7 µM
- CC50 [27, 29]: > 100 µM
- TGI ([27]; read-out: pTGI): > 100 µM
- Activity [28]: tde
